According to ChEMBL document CHEMBL4402598, “Design and Synthesis of Bitopic 2-Phenylcyclopropylmethylamine (PCPMA) Derivatives as Selective Dopamine D3 Receptor Ligands” (J Med Chem, 2020):

Key:
D(1A) dopamine receptor = D(1A) dopamine receptor (Homo sapiens, UniProt P21728); test: Displacement of [3H]-SCH23390 from recombinant human D1 receptor transiently expressed in HEKT cell membranes measured after 90 mins by microbeta scintillation counting method
D(4) dopamine receptor = target: T1, D(4) dopamine receptor (Homo sapiens, UniProt P21917); test: Displacement of [3H]-N-methylspiperone from recombinant human D4 receptor stably expressed in HEK cell membranes measured after 90 mins by microbeta scintillation counting method
T1 sequence (P21917 whole entry): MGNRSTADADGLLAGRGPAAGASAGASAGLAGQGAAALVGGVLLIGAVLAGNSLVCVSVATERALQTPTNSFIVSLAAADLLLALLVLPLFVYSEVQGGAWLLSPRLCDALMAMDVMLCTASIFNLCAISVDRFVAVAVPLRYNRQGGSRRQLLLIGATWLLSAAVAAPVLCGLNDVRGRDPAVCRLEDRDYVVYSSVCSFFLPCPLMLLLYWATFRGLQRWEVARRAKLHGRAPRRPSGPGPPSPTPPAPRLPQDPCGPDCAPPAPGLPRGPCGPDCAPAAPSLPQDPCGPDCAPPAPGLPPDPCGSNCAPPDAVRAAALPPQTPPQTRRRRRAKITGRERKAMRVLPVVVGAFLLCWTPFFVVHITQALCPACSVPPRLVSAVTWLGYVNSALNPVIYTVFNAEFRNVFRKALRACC

D(1B) dopamine receptor = D(1B) dopamine receptor (Homo sapiens, UniProt P21918); test: Displacement of [3H]-SCH23390 from recombinant human D5 receptor transiently expressed in HEKT cell membranes measured after 90 mins by microbeta scintillation counting method
Sequence of D(1B) dopamine receptor (P21918 whole entry): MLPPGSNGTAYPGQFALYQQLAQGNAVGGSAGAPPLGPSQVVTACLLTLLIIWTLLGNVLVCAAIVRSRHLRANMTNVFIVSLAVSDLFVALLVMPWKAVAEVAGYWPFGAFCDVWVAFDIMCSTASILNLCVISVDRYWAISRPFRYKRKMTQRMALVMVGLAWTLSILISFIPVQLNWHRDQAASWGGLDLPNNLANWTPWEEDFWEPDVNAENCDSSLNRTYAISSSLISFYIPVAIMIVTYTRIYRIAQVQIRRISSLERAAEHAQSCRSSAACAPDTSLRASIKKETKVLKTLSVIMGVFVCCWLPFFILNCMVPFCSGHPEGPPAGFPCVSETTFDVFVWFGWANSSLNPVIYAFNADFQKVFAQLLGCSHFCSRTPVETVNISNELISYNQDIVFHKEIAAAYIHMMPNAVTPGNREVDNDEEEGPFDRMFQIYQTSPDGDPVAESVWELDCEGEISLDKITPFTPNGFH

[1] = target: T2, 5-hydroxytryptamine receptor 2C (Homo sapiens, UniProt P28335); test: Displacement of [3H]-Mesulergine from recombinant human 5HT2C receptor expressed in HEKT cell membranes measured after 90 mins by microbeta scintillation counting method
T2 sequence (P28335 whole entry): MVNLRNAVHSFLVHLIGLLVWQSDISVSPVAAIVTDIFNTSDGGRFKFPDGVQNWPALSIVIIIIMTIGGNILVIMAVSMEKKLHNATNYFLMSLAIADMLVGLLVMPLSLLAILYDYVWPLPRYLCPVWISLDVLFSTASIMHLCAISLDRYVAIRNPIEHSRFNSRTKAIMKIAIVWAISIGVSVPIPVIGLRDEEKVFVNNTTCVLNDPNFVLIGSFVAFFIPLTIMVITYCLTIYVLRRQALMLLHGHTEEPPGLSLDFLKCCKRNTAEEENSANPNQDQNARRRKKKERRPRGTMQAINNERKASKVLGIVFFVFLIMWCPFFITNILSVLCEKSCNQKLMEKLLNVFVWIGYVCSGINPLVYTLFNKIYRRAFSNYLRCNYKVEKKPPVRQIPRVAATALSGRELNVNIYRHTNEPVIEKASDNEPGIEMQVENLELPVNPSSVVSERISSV

[2] = target: T2, 5-hydroxytryptamine receptor 2C; test: Agonist activity at human 5HT2C receptor stably expressed in HEK293 cells co-expressing Gq assessed as induction of calcium mobilization measured at 1 sec interval for 60 secs by Fluo-4 calcium dye based FLIPR assay; type: functional, cell-based
Outline: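 HEK293 cells stably expressing 5-HT2C, plated overnight in DMEM with 1% dialyzed FBS (15,000 cells/well), loaded with Fluo-4 Direct in HBSS/20 mM HEPES pH 7.4/2.5 mM probenecid for 50 min at 37 °C, then 10 min at room temperature. FLIPR read 1/s for 2 min; 10 s baseline subtracted from peak within 60 s; fold of basal. Mean of ≥3 experiments.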

[3] = target: 5-hydroxytryptamine receptor 2A (Homo sapiens, UniProt P28223); test: Agonist activity at 5HT2A receptor (unknown origin) expressed in HEK293 cells co-expressing Gq assessed as induction of calcium mobilization measured at 1 sec interval for 60 secs by Fluo-4 calcium dye based FLIPR assay; type: cell-based; conditions: hek293, 1 min
Sequence of 5-hydroxytryptamine receptor 2A (P28223 whole entry): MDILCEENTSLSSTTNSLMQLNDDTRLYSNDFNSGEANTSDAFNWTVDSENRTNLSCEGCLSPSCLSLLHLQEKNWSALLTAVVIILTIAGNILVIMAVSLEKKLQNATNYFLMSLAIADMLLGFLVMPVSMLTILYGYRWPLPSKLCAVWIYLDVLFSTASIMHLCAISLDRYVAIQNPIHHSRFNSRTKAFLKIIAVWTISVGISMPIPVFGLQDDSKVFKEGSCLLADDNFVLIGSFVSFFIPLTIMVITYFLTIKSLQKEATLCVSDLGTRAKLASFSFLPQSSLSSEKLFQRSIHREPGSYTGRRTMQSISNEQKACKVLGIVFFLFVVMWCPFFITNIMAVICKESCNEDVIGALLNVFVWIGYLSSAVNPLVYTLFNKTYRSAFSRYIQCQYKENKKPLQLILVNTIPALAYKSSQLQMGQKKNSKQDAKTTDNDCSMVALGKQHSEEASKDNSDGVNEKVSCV

[4] = target: 5-hydroxytryptamine receptor 2B (Homo sapiens, UniProt P41595); test: Agonist activity at 5HT2B receptor (unknown origin) expressed in HEK293 cells co-expressing Gq assessed as induction of calcium mobilization measured at 1 sec interval for 60 secs by Fluo-4 calcium dye based FLIPR assay; type: cell-based; conditions: hek293, 1 min
Sequence of 5-hydroxytryptamine receptor 2B (P41595 whole entry): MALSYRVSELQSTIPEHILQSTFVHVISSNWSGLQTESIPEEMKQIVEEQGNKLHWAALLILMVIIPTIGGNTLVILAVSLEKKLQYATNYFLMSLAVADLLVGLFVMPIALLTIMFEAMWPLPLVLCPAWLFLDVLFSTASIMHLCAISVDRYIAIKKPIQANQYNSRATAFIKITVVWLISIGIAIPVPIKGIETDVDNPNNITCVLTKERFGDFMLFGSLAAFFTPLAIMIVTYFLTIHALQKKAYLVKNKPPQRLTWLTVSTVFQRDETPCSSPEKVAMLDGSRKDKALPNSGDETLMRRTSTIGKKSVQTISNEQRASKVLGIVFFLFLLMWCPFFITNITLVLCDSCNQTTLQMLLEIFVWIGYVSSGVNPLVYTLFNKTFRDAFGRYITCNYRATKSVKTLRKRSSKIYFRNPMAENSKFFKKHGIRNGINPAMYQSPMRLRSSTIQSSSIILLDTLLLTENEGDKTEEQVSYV

[5] = Cmax in ICR mouse at 10 mg/kg, po by LC-MS/MS analysis; type: ADME, organism-based; parameters: dose 10 mg/kg, route oral; conditions: in vivo
Outline: (§1)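 Male ICR mice (6-8 weeks, ~25 g) dosed with compound dissolved in saline, 5 mg/kg iv or 10 mg/kg po, nine animals per group. Samples stored at -80 °C; drug quantified by LC-MS/MS.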

D(2) dopamine receptor = D(2) dopamine receptor (Homo sapiens, UniProt P14416); test: Displacement of [3H]-N-methylspiperone from recombinant human D2 receptor stably expressed in fibroblast cell membranes measured after 90 mins by microbeta scintillation counting method
Sequence of D(2) dopamine receptor (P14416 whole entry): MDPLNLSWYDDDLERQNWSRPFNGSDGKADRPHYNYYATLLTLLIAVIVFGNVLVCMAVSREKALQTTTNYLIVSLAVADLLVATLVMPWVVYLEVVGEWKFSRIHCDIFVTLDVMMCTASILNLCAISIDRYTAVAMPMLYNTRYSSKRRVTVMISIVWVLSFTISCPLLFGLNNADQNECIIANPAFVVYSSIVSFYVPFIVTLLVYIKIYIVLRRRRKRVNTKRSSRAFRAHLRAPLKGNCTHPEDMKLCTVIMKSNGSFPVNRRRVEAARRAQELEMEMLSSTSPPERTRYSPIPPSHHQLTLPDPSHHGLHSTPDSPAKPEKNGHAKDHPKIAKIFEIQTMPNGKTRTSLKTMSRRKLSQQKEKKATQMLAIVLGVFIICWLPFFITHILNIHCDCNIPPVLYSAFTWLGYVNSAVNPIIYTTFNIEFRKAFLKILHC

[6] = target: T2, 5-hydroxytryptamine receptor 2C; test: Antagonist activity at human 5HT2C receptor stably expressed in HEK293 cells co-expressing Gq assessed as inhibition of 5-HT-induced calcium mobilization preincubated for 15 mins followed by 5-HT addition and measured at 1 sec interval for 60 secs by Fluo-4 calcium dye based FLIPR assay; type: functional, cell-based
Outline: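 5-HT2C stably transfected HEK293 cells, loaded with Fluo-4 Direct (HBSS, 20 mM HEPES pH 7.4, 2.5 mM probenecid; 50 min 37 °C, 10 min room temperature). Test compound added, then 5-HT (final 1 nM) 15 min later.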

[7] = Half life in ICR mouse at 5 mg/kg, iv by LC-MS/MS analysis; type: ADME, organism-based; conditions: in vivo; outline: as §1
[8] = AUC (0 to t) in ICR mouse at 5 mg/kg, iv by LC-MS/MS analysis; type: ADME, organism-based; conditions: in vivo; outline: as §1
[9] = Clearance in ICR mouse at 5 mg/kg, iv by LC-MS/MS analysis; type: ADME, organism-based; conditions: in vivo; outline: as §1
[10] = MRT in ICR mouse at 5 mg/kg, iv by LC-MS/MS analysis; type: ADME, organism-based; conditions: in vivo; outline: as §1
[11] = Volume of distribution at steady state in ICR mouse at 5 mg/kg, iv by LC-MS/MS analysis; type: ADME, organism-based; conditions: in vivo, read-out: Vdss; outline: as §1
[12] = Drug level in ICR mouse brain at 5 mg/kg, iv measured after 0.5 hrs by LC-MS/MS analysis; type: ADME, organism-based
Outline: (§2)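 Male ICR mice (6-8 weeks, ~25 g) received compound in saline, 5 mg/kg iv or 10 mg/kg po. Brains collected at 0.5 and 2.0 h, saline-washed, weighed, homogenized in cold 50% methanol (1 g:3 mL). Plasma prepared from orbital blood. Samples held at -80 °C; LC-MS/MS quantitation. Brain/plasma ratio calculated from the two concentrations.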

[13] = Drug level in ICR mouse plasma at 5 mg/kg, iv measured after 0.5 hrs by LC-MS/MS analysis; type: ADME, organism-based; outline: as §2
[14] = Ratio of drug level in ICR mouse brain to plasma at 5 mg/kg, iv measured after 0.5 hrs by LC-MS/MS analysis; type: ADME, organism-based; conditions: read-out: BPR; outline: as §2
[15] = Drug level in ICR mouse brain at 5 mg/kg, iv measured after 2 hrs by LC-MS/MS analysis; type: ADME, organism-based; outline: as §2
[16] = Drug level in ICR mouse plasma at 5 mg/kg, iv measured after 2 hrs by LC-MS/MS analysis; type: ADME, organism-based; outline: as §2
[17] = Ratio of drug level in ICR mouse brain to plasma at 5 mg/kg, iv measured after 2 hrs by LC-MS/MS analysis; type: ADME, organism-based; conditions: read-out: BPR; outline: as §2
[18] = Tmax in ICR mouse at 10 mg/kg, po by LC-MS/MS analysis; type: ADME, organism-based; conditions: in vivo; outline: as §1
[19] = Half life in ICR mouse at 10 mg/kg, po by LC-MS/MS analysis; type: ADME, organism-based; conditions: in vivo; outline: as §1
[20] = AUC (0 to t) in ICR mouse at 10 mg/kg, po by LC-MS/MS analysis; type: ADME, organism-based; conditions: in vivo; outline: as §1
[21] = MRT in ICR mouse at 10 mg/kg, po by LC-MS/MS analysis; type: ADME, organism-based; conditions: in vivo; outline: as §1
[22] = Oral bioavailability in ICR mouse at 10 mg/kg by LC-MS/MS analysis; type: ADME, organism-based; conditions: in vivo; outline: as §1
[23] = Drug level in ICR mouse brain at 10 mg/kg, po measured after 0.5 hrs by LC-MS/MS analysis; type: ADME, organism-based; outline: as §2
[24] = Drug level in ICR mouse plasma at 10 mg/kg, po measured after 0.5 hrs by LC-MS/MS analysis; type: ADME, organism-based; outline: as §2
[25] = Ratio of drug level in ICR mouse brain to plasma at 10 mg/kg, po measured after 0.5 hrs by LC-MS/MS analysis; type: ADME, organism-based; conditions: read-out: BPR; outline: as §2
[26] = Drug level in ICR mouse brain at 10 mg/kg, po measured after 2 hrs by LC-MS/MS analysis; type: ADME, organism-based; outline: as §2
[27] = Drug level in ICR mouse plasma at 10 mg/kg, po measured after 2 hrs by LC-MS/MS analysis; type: ADME, organism-based; outline: as §2
[28] = Ratio of drug level in ICR mouse brain to plasma at 10 mg/kg, po measured after 2 hrs by LC-MS/MS analysis; type: ADME, organism-based; conditions: read-out: BPR; outline: as §2

Sequence of D(1A) dopamine receptor (P21728 whole entry): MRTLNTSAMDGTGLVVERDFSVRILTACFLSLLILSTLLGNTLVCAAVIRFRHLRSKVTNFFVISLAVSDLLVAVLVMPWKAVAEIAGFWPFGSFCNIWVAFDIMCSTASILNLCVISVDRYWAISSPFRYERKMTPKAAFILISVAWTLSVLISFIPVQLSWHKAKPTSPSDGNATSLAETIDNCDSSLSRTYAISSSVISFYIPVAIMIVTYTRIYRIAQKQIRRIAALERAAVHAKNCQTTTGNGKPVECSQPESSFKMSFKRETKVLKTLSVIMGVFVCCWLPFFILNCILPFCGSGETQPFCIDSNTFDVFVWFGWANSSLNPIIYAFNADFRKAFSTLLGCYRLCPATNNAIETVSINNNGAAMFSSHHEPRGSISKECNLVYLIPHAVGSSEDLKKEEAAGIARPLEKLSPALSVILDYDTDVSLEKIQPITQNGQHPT

CCCN(CCCCNC(=O)c1ccc(-c2ccccn2)cc1)C[C@H]1C[C@@H]1c1cccc(Cl)c1Cl.Cl
Ki (D(1A) dopamine receptor): 2340 nM
Ki (D(4) dopamine receptor): 912 nM
Ki (D(1B) dopamine receptor): > 5000 nM
Ki [1]: 44.7 nM
EC50 [2]: 738 nM
Activity [3]: Active
Activity [4]: Not Active

CCCN(CCCCNC(=O)c1cc2ccccc2[nH]1)C[C@@H]1C[C@H]1c1cccc(Cl)c1Cl.Cl
Cmax [5]: 63.9 ng/mL
Ki (D(1A) dopamine receptor): 1380 nM
Ki (D(2) dopamine receptor): 537 nM
Ki (D(4) dopamine receptor): 1050 nM
Ki (D(1B) dopamine receptor): > 5000 nM
Ki [1]: 513 nM
IC50 [6]: > 30000 nM
Activity [3]: Active
Activity [4]: Not Active
half-life [7]: 3.12 h
AUC(0-t) [8]: 629 ng·h/mL
clearance [9]: 117 mL/min/kg
MRT [10]: 3.4 h
Vd [11]: 23.8 L/kg
concentration at 0.5 h [12]: 833 ng/mL
concentration at 0.5 h [13]: 215 ng/mL
Kp at 0.5 h [14]: 3.88
concentration at 2 h [15]: 543 ng/mL
concentration at 2 h [16]: 94.8 ng/mL
Kp at 2 h [17]: 5.72
Tmax [18]: 1 h
half-life [19]: 4.11 h
AUC(0-t) [20]: 428 ng·h/mL
MRT [21]: 6 h
bioavailability [22]: 34.1%
concentration at 0.5 h [23]: 51.3 ng/mL
concentration at 0.5 h [24]: 35.5 ng/mL
Kp at 0.5 h [25]: 1.45
concentration at 2 h [26]: 160 ng/mL
concentration at 2 h [27]: 67.7 ng/mL
Kp at 2 h [28]: 2.36

CCCN(CCCCNC(=O)c1ccc2ccccc2c1)C[C@H]1C[C@@H]1c1cccc(Cl)c1Cl.Cl
Ki (D(1A) dopamine receptor): 1050 nM
Ki (D(2) dopamine receptor): 1150 nM
Ki (D(4) dopamine receptor): 776 nM
Ki (D(1B) dopamine receptor): > 5000 nM
Ki [1]: 138 nM
EC50 [2]: 3540 nM
Activity [3]: Active
Activity [4]: Not Active

CCCN(CCCCNC(=O)c1cc2ccccc2[nH]1)C[C@H]1C[C@@H]1c1cccc(Cl)c1Cl.Cl
Ki (D(1A) dopamine receptor): 1120 nM
Ki (D(2) dopamine receptor): 992 nM
Ki (D(4) dopamine receptor): 676 nM
Ki (D(1B) dopamine receptor): > 5000 nM
Ki [1]: 61.7 nM
EC50 [2]: 2550 nM
Activity [3]: Active
Activity [4]: Not Active
